Experiments:
[1] = cited from earlier work
CYP1A2 = settings: recombinant human CYPs; cited from earlier work
CYP2D6 = settings: recombinant human CYPs; cited from earlier work
CYP2C9 = settings: recombinant human CYPs; cited from earlier work
[2] = cited from earlier work; remark: listed apart in the source
[3] = Part 1: mobocertinib-itraconazole DDI study, plasma PK; type: in vivo, human; settings: for AUC(0-inf) / Cmax / half-life: human, plasma, oral; for AUC(0-inf): AUC0-∞; for half-life: t½; for AUC0-∞, Geometric LS Mean Ratio (90%CI) (Test/Reference) / Cmax, Geometric LS Mean Ratio (90%CI) (Test/Reference): mobocertinib 20 mg + itraconazole vs mobocertinib alone
Outline: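 Nonsmoking adults aged 18–55 (n = 12) took a single oral capsule dose of 20 mg fasted, with a meal at least 4 h postdose. This was repeated with itraconazole solution 200 mg once daily on an empty stomach over 14 days, after a 4-day lead-in. Plasma was sampled predose to 168 h, adding 192 and 240 h with itraconazole. Parent and two metabolites were measured by LC-MS/MS (LLOQ 0.100 ng/mL). Analysis was noncompartmental, with ln-transformed geometric LSM ratios and 90% CI.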

CYP3A4/5 = settings: recombinant human CYPs; cited from earlier work
[4] = Part 1 safety: treatment-emergent adverse events, labs, vital signs, ECG; type: in vivo, human
Outline: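 Part 1 had 12 healthy adults. They received a single fasted oral 20 mg dose of the test compound, then itraconazole oral solution 200 mg once daily for 14 days, with the test compound coadministered. TEAEs were recorded through 30 days after the last test-compound dose, coded with MedDRA v22.0 and graded by NCI CTCAE v5. Vital signs, hematology/chemistry/urinalysis and 12-lead ECG were also assessed. All were summarised descriptively.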

CYP2C8 = settings: recombinant human CYPs; cited from earlier work
CYP2C19 = settings: recombinant human CYPs; cited from earlier work
[5] = Part 2: mobocertinib-rifampin DDI study, plasma PK; type: in vivo, human
[6] = Part 2 safety: treatment-emergent adverse events, labs, vital signs, ECG; type: in vivo, human
Outline: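 Part 2 had 12 healthy adults. They received a single fasted oral 160 mg dose of the test compound, then rifampin 600 mg once daily, with a 7-day lead-in before coadministration and 6 days of continued dosing afterwards. TEAEs were recorded through 30 days after the last test-compound dose, coded with MedDRA v22.0 and graded by NCI CTCAE v5. Vital signs, hematology/chemistry/urinalysis and 12-lead ECG were also assessed. All were summarised descriptively.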

[7] = preclinical data; ref data on file; Millennium Pharmaceuticals, Inc.; cited from earlier work
CYP2B6 = settings: recombinant human CYPs; cited from earlier work
[8] = 20 mg, Arithmetic Means (SD), mobocertinib 20 mg alone (reference), footnote a: mean (%CV)
[9] = 20 mg, Geometric Means (%CV), mobocertinib 20 mg alone (reference)
[10] = Arithmetic Means (SD), mobocertinib 20 mg + itraconazole 200 mg once daily (test), footnote a: mean (%CV)
[11] = Geometric Means (%CV), mobocertinib 20 mg + itraconazole 200 mg once daily (test)
[12] = itraconazole and mobocertinib 20 mg vs mobocertinib alone
[13] = itraconazole plus mobocertinib 20 mg vs mobocertinib alone
[14] = Mobocertinib 20 mg + Itraconazole, part 1
[15] = Mobocertinib 20 mg Alone, part 1
[16] = mobocertinib 160 mg + rifampin vs mobocertinib alone
[17] = rifampin plus mobocertinib 160 mg
[18] = Mobocertinib 160 mg + Rifampin, part 2
[19] = Mobocertinib 160 mg Alone, part 2

C=CC(=O)Nc1cc(Nc2ncc(C(=O)OC(C)C)c(-c3cn(C)c4ccccc34)n2)c(OC)cc1N(C)CCN(C)C [Mobocertinib]
Effect of a low-fat meal on absorption [1]: no apparent effect | Excreted unchanged in urine ([1]; renal elimination): < 1.2% | Mean half-life ([1]; single oral doses, healthy volunteers): 20 h | Percent contribution of enzyme to metabolism (CYP1A2): < 2% | Percent contribution of enzyme to metabolism (CYP2D6): < 2% | Percent contribution of enzyme to metabolism (CYP2C9): < 2% | Accumulation of systemic exposure after repeat dosing ([2]; 20 to 120 mg once daily, patients with NSCLC): moderate accumulation | Recommended phase 2 dose ([2]; dose escalation, patients with NSCLC): 160 mg once daily | Dose proportionality of Cmax and AUC0-24 ([2]; dose range 5 to 180 mg once daily): increased in a dose‐proportional manner | Median tmax ([2]; once-daily administration, patients with NSCLC): 4 hours postdose | AUC(0-inf) [3, 8]: 0.113 µg·h/mL | AUC(0-inf) [3, 9]: 0.106 µg·h/mL | Cmax [3, 8]: 0.00578 µg/mL | Cmax [3, 9]: 0.00552 µg/mL | half-life [3, 8]: 21.5 h | half-life [3, 9]: 21.2 h | AUC(0-inf) [3, 10]: 0.907 µg·h/mL | AUC(0-inf) [3, 11]: 0.892 µg·h/mL | Cmax [3, 10]: 0.0215 µg/mL | Cmax [3, 11]: 0.0211 µg/mL | half-life [3, 10]: 54.7 h | half-life [3, 11]: 53.9 h | Increase in plasma AUC0-∞ [3, 12]: 743% | Increase in plasma Cmax [3, 12]: ≈ 283% | Increase in geometric mean t½ [3, 13]: 154% | Median tmax reached later [3, 13]: 2 h | AUC0-∞, Geometric LS Mean Ratio (90%CI) (Test/Reference) [3]: 8.43 (7.02‐10.12) | Cmax, Geometric LS Mean Ratio (90%CI) (Test/Reference) [3]: 3.83 (3.25‐4.50) | AUC0-∞, Geometric LS Mean Ratio (90%CI) (Test/Reference) ([3]; listed as mobocertinib): 8.43 | Cmax, Geometric LS Mean Ratio (90%CI) (Test/Reference) ([3]; listed as mobocertinib): 3.83 | Percent contribution of enzyme to metabolism (CYP3A4/5): > 90% | TEAE: Back pain [4, 14]: 1 (8) n (%) | TEAE: Chest discomfort [4, 14]: 0 n (%) | TEAE: Diarrhea [4, 14]: 2 (17) n (%) | TEAE: Dry skin [4, 14]: 0 n (%) | TEAE: Dry throat [4, 14]: 0 n (%) | TEAE: Headache [4, 14]: 1 (8) n (%) | TEAE: Nausea [4, 14]: 0 n (%) | TEAE: Oropharyngeal pain [4, 14]: 0 n (%) | TEAE: Pruritus [4, 14]: 0 n (%) | TEAE: Pruritus generalized [4, 14]: 0 n (%) | TEAE: Rash [4, 14]: 0 n (%) | Volunteers with TEAEs [4, 14]: 4 (33) n (%) | Volunteers without TEAEs [4, 14]: 8 (67) n (%) | TEAE: Back pain [4, 15]: 0 n (%) | TEAE: Chest discomfort [4, 15]: 0 n (%) | TEAE: Diarrhea [4, 15]: 0 n (%) | TEAE: Dry skin [4, 15]: 1 (8) n (%) | TEAE: Dry throat [4, 15]: 0 n (%) | TEAE: Headache [4, 15]: 0 n (%) | TEAE: Nausea [4, 15]: 0 n (%) | TEAE: Oropharyngeal pain [4, 15]: 0 n (%) | TEAE: Pruritus [4, 15]: 0 n (%) | TEAE: Pruritus generalized [4, 15]: 0 n (%) | TEAE: Rash [4, 15]: 0 n (%) | Volunteers with TEAEs [4, 15]: 1 (8) n (%) | Volunteers without TEAEs [4, 15]: 11 (92) n (%) | TEAE: Back pain ([4]; Part 1 Overall): 1 (8) n (%) | TEAE: Chest discomfort ([4]; Part 1 Overall): 0 n (%) | TEAE: Diarrhea ([4]; Part 1 Overall): 2 (17) n (%) | TEAE: Dry skin ([4]; Part 1 Overall): 1 (8) n (%) | TEAE: Dry throat ([4]; Part 1 Overall): 0 n (%) | TEAE: Headache ([4]; Part 1 Overall): 1 (8) n (%) | TEAE: Nausea ([4]; Part 1 Overall): 0 n (%) | TEAE: Oropharyngeal pain ([4]; Part 1 Overall): 0 n (%) | TEAE: Pruritus ([4]; Part 1 Overall): 0 n (%) | TEAE: Pruritus generalized ([4]; Part 1 Overall): 0 n (%) | TEAE: Rash ([4]; Part 1 Overall): 0 n (%) | Volunteers with TEAEs ([4]; Part 1 Overall): 5 (42) n (%) | Volunteers without TEAEs ([4]; Part 1 Overall): 7 (58) n (%) | Changes in laboratory parameters, vital signs, or ECGs ([4]; part 1): no apparent or consistent treatment‐related changes | Deaths, serious TEAEs, discontinuations ([4]; part 1): No deaths, serious TEAEs, or discontinuations | Tolerability ([4]; single oral dose 20 mg with itraconazole, healthy volunteers): generally well tolerated | Percent contribution of enzyme to metabolism (CYP2C8): < 2% | Percent contribution of enzyme to metabolism (CYP2C19): < 2% | AUC0-∞, Geometric LS Mean Ratio (90%CI) (Test/Reference) [5, 16]: 0.04 (0.03‐0.05) | Cmax, Geometric LS Mean Ratio (90%CI) (Test/Reference) [5, 16]: 0.05 (0.04‐0.07) | AUC0-∞, Geometric LS Mean Ratio (90%CI) (Test/Reference) ([5]; mobocertinib 160 mg + rifampin vs mobocertinib alone, listed as mobocertinib): 0.04 | Plasma AUC0-∞ as % of value following mobocertinib alone [5, 17]: ~4% | Plasma Cmax as % of value following mobocertinib alone [5, 17]: approximately 5% | Reduction in geometric mean t½ ([5]; rifampin plus mobocertinib 160 mg vs mobocertinib alone): 29% | TEAE: Back pain [6, 18]: 1 (8) n (%) | TEAE: Chest discomfort [6, 18]: 2 (17) n (%) | TEAE: Diarrhea [6, 18]: 3 (25) n (%) | TEAE: Dry skin [6, 18]: 0 n (%) | TEAE: Dry throat [6, 18]: 0 n (%) | TEAE: Headache [6, 18]: 2 (17) n (%) | TEAE: Nausea [6, 18]: 2 (17) n (%) | TEAE: Oropharyngeal pain [6, 18]: 2 (17) n (%) | TEAE: Pruritus [6, 18]: 2 (17) n (%) | TEAE: Pruritus generalized [6, 18]: 0 n (%) | TEAE: Rash [6, 18]: 2 (17) n (%) | Volunteers with TEAEs [6, 18]: 10 (83) n (%) | Volunteers without TEAEs [6, 18]: 2 (17) n (%) | TEAE: Back pain [6, 19]: 1 (8) n (%) | TEAE: Chest discomfort [6, 19]: 0 n (%) | TEAE: Diarrhea [6, 19]: 2 (17) n (%) | TEAE: Dry skin [6, 19]: 3 (25) n (%) | TEAE: Dry throat [6, 19]: 2 (17) n (%) | TEAE: Headache [6, 19]: 1 (8) n (%) | TEAE: Nausea [6, 19]: 1 (8) n (%) | TEAE: Oropharyngeal pain [6, 19]: 0 n (%) | TEAE: Pruritus [6, 19]: 0 n (%) | TEAE: Pruritus generalized [6, 19]: 2 (17) n (%) | TEAE: Rash [6, 19]: 0 n (%) | Volunteers with TEAEs [6, 19]: 9 (75) n (%) | Volunteers without TEAEs [6, 19]: 3 (25) n (%) | TEAE: Back pain ([6]; Part 2 Overall): 2 (17) n (%) | TEAE: Chest discomfort ([6]; Part 2 Overall): 2 (17) n (%) | TEAE: Diarrhea ([6]; Part 2 Overall): 4 (33) n (%) | TEAE: Dry skin ([6]; Part 2 Overall): 3 (25) n (%) | TEAE: Dry throat ([6]; Part 2 Overall): 2 (17) n (%) | TEAE: Headache ([6]; Part 2 Overall): 3 (25) n (%) | TEAE: Nausea ([6]; Part 2 Overall): 3 (25) n (%) | TEAE: Oropharyngeal pain ([6]; Part 2 Overall): 2 (17) n (%) | TEAE: Pruritus ([6]; Part 2 Overall): 2 (17) n (%) | TEAE: Pruritus generalized ([6]; Part 2 Overall): 2 (17) n (%) | TEAE: Rash ([6]; Part 2 Overall): 2 (17) n (%) | Volunteers with TEAEs ([6]; Part 2 Overall): 11 (92) n (%) | Volunteers without TEAEs ([6]; Part 2 Overall): 1 (8) n (%) | Changes in laboratory parameters, vital signs, or ECGs ([6]; part 2): no apparent or consistent treatment‐related changes | Deaths, serious TEAEs, discontinuations ([6]; part 2): No deaths, serious TEAEs, or discontinuations | Tolerability ([6]; single oral dose 160 mg with rifampin, healthy volunteers): generally well tolerated | Mutagenicity / genotoxicity [7]: neither mutagenic nor genotoxic | Percent contribution of enzyme to metabolism (CYP2B6): < 2%
